Source: PubChem BioAssay AID651628 (The Scripps Research Institute Molecular Screening Center, 2012)
Active and inactive are the calls of the source.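 The calls were made as follows: active = at least one off-target enzyme showing weaker fluorescent probe labeling in any proteome panel; inactive = no off-target enzyme affected in any panel.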

The compounds below were run on Soluble Proteome (assay: proteome-wide probe labelling blockade by competitive ABPP – cell lysate, gel-based fluorescence, soluble and membrane fractions, selectivity assay for PAD4 inhibitor project, late-stage follow-up (AID 651628)). Conditions: MCF7 proteome, CA-Rh gel-based ABPP, anti-target count, at 10 µM, active compounds read high.
Procedure, shortened: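 Test system: MCF7 cell proteome, soluble or membrane fraction / Amount: proteome protein concentration of 1 mg/ml / Schedule: compound 1 h, probe 1 h, 25 °C / Buffer or medium: DPBS / Detection: SDS-PAGE separation with in-gel fluorescence scanning of labelled bands / Also added: Chloroacetamide-rhodamine (CA-Rh) labelling probe, 10 µM / Doses: compound at 10 or 50 µM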

| SMILES | number of anti-targets |
| --- | --- |
| COC1=CC(=O)c2nc(C#N)ccc2C1=O | > 5 (active) |
| COC(=O)c1cccc(-c2ccc3c(n2)C(=O)C(N)=CC3=O)n1 | 0 (inactive) |
| NC1=CC(=O)c2ccc(-c3cccc(C(=O)O)n3)nc2C1=O | 0 (inactive) |
| COC(=O)c1nc(C(=O)OC)c(NC(C)=O)c(-c2ccccc2Br)c1C | 0 (inactive) |
| NC1=CC(=O)c2cccnc2C1=O | 0 (inactive) |
| COC1=C(Br)C(=O)c2ncccc2C1=O | > 5 (active) |
| COC(=O)c1cccc(-c2ccc3c(n2)C(=O)C(Br)=CC3=O)n1 | 0 (inactive) |
| O=C1C(O)=C(O)C(=O)c2ncccc21 | 0 (inactive) |
| NC1=CC(=O)c2ccc(-c3ccccn3)nc2C1=O | 0 (inactive) |
| COC1=C(I)C(=O)c2nc(C#N)ccc2C1=O | > 5 (active) |
| COC1=C(N)C(=O)c2ncccc2C1=O | 0 (inactive) |
| COC1=C(Br)C(=O)c2nc(-c3ccccn3)ccc2C1=O | 0 (inactive) |
| O=C1C=C(Br)C(=O)c2ncccc21 | > 5 (active) |
| COC1=C(N)C(=O)c2nc(-c3nc(C(=O)O)c(C)c(-c4ccc(OC)c(OC)c4O)c3N)ccc2C1=O | 0 (inactive) |
